Assay outcomes (PubChem)
SIRT5 inh – sirtuin-5 (human) deacylase inhibition. inhibition, % at 15 µM. Purified SirT5, succinyl-peptide AMC, trypsin-coupled fluorescence. 330,000 compounds, 1.1% hits. Q9NXA8; in the data active = inhibition above about 15%
Target sequence (Q9NXA8 whole entry, looked up): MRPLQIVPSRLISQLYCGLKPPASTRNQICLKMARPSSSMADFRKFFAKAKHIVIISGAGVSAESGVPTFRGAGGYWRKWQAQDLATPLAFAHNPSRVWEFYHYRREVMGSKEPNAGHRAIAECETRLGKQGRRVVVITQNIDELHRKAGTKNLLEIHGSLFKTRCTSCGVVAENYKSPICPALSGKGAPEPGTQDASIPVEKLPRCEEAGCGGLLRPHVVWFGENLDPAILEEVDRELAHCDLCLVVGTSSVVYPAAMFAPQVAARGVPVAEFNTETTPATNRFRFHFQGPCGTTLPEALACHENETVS
CRFBP-R2 block – antagonists of CRF-binding protein/CRF-R2 receptor complex; HEK293 CRF-R2/CRF-BP, CRF-induced calcium fluorescence; inhibition, % at 11.8 µM; 350,000 compounds, 0.59% hits;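 active = inhibition of the ligand-induced calcium signal above about 50% at the single tested concentration, limit read from the data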
PKA-R2B activ – activates the human PKA-R2B holoenzyme complex; P22694+P31323; PKA-R2B holoenzyme dissociation, Cy5-IP20 fluorescence polarization; R2B truncated from residue 108, S112A mutant; 0% DMSO only, 100% 113 µM cGMP; activation, % at 11.4 µM; 340,000 compounds, 0.079% hits; AID 504700;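 active = activation above a cutoff set at the mean over all compounds plus 3 SD, cut at about 18% in these data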;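 note: higher means more holoenzyme dissociation and a rise in polarization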
S100A4 inh HTS – inhibitors of human S100A4 binding to myosin IIA peptide; P26447; S100A4/TAMRA-MyoIIA peptide fluorescence polarization; inhibition, % at 10.7 µM; 360,000 compounds, 0.14% hits; AID 652163;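 active = mean inhibition of at least 70% across replicates, with every replicate also reaching that level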
Target sequence (P26447 whole entry, looked up): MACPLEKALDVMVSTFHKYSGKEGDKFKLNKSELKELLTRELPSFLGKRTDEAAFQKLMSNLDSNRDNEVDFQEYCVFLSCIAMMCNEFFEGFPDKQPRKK
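Assay system: human S100A4 monomer with TAMRA-labelled myosin IIA peptide / Buffer or medium: Calcium-containing HEPES buffer, pH 7.2 / Reagent: TAMRA-labelled myosin IIA heavy-chain peptide probe, 5 nM / Compound: one dose per compound / Timing: polarization read 5 min after assay mix addition, stable 5–60 min / Benchmarks: neutral control DMSO, positive control TFP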
PKA-R1A act – PKA-R1A complex activation | 340,000 compounds, 0.083% hits | PKA-R1A dissociation, Cy5-IP20 fluorescence polarization; scaled: DMSO 0%, 113 µM cGMP 100% | activation, % at 11.4 µM | P00514+P68181;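 active = percent activation above the mean of all tested compounds plus 3 SD, cut at about 19% in these data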;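 note: higher means more PKAc released from R1A so a rise in polarization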
Hits are given with their value. Most compounds without a hit are left out; they make up all but 1.5% or so of the library.

Screening O=C(Nc1ccc(NC(=O)c2cccc([N+](=O)[O-])c2)cc1)c1cccc([N+](=O)[O-])c1 returned SIRT5 inh inactive, CRFBP-R2 block inactive, PKA-R2B activ inactive, S100A4 inh HTS inactive and PKA-R1A act inactive.
Screening CC1C/C(=N\NC(=O)c2ccc([N+](=O)[O-])cc2)CC(C)(C)C1 (stereo not drawn) returned SIRT5 inh inactive, CRFBP-R2 block 71.7, PKA-R2B activ inactive, S100A4 inh HTS inactive and PKA-R1A act inactive.
For O=C(C[C@@H]1CC[C@H]2[C@@H](COC[C@H](O)CN2C(=O)Nc2ccccc2)O1)NCc1ccncn1 the results were SIRT5 inh inactive and S100A4 inh HTS inactive.
For O=C(N[C@@H]1CC[C@H](CCNS(=O)(=O)c2ccc(F)cc2)O[C@H]1CO)c1cnccn1 the results were SIRT5 inh inactive and S100A4 inh HTS inactive.
`COc1cccc(CN2CC3(CN(C)C3)c3c([nH]c4cc(OC)ccc34)[C@H]2CO)c1` gave SIRT5 inh inactive and S100A4 inh HTS inactive.
CNC(=O)C[C@@H]1CC[C@@H]2[C@@H](COc3ccc(NC(=O)Nc4ccccc4)cc3C(=O)N2C)O1 was read as SIRT5 inh inactive and S100A4 inh HTS inactive.
CCC(C)(C)C1CCC(=NNS(=O)(=O)c2ccc(C)c([N+](=O)[O-])c2)CC1 (stereo not drawn) was read as SIRT5 inh 18, CRFBP-R2 block inactive, PKA-R2B activ inactive, S100A4 inh HTS inactive and PKA-R1A act inactive.
For Cc1ccccc1-c1ccc(C2[C@@H]3CN(Cc4cccnc4)C[C@H]2N3)cc1 (stereo partly drawn) the results were SIRT5 inh inactive and S100A4 inh HTS inactive.
For CC(C)NC(=O)N1C[C@H]2[C@@H](c3ccccc31)[C@H](CO)N2C(=O)C1CCCC1 the results were SIRT5 inh inactive and S100A4 inh HTS inactive.
Screening CCCn1c(SCC(=O)NC2CCCC2)nnc1-c1ccccn1 returned SIRT5 inh inactive, CRFBP-R2 block inactive, PKA-R2B activ inactive, S100A4 inh HTS inactive and PKA-R1A act inactive.
For C[C@@H]1CCCCO[C@@H](CN(C)Cc2ccccc2)[C@H](C)CN([C@H](C)CO)C(=O)c2cc(NC(=O)Nc3ccccc3)ccc2O1 the results were SIRT5 inh inactive and S100A4 inh HTS inactive.
Screening CCCNC(=O)N1CCC2(CC1)CN(C(=O)Nc1ccc(F)cc1)[C@@H](CO)c1[nH]c3cc(OC)ccc3c12 returned SIRT5 inh inactive and S100A4 inh HTS inactive.
Screening O=C(CSc1ccc(-c2ccccn2)nn1)N1CCCCC1 returned SIRT5 inh 15, CRFBP-R2 block inactive, PKA-R2B activ inactive, S100A4 inh HTS inactive and PKA-R1A act inactive.
Screening C[C@H]1CN([C@@H](C)CO)S(=O)(=O)c2ccc(C3=CCCCC3)cc2O[C@H]1CN(C)S(=O)(=O)c1ccc(F)cc1 returned SIRT5 inh 26.7 and S100A4 inh HTS inactive.
For COc1ccc(NC(=O)N(C)C[C@@H]2Oc3cc(C#CCC(C)C)ccc3S(=O)(=O)N([C@H](C)CO)C[C@@H]2C)cc1 the results were SIRT5 inh 31 and S100A4 inh HTS inactive.
Cc1cc(C)c2c(CC(=O)Nc3nccs3)coc2c1 was read as CRFBP-R2 block 99, PKA-R2B activ inactive and PKA-R1A act inactive.
Screening C/C=C/c1cnc2c(c1)C(=O)N([C@H](C)CO)C[C@H](C)[C@H](CN(C)C(=O)NCCC)O2 returned SIRT5 inh inactive and S100A4 inh HTS inactive.
Screening C[C@@H]1CN([C@H](C)CO)S(=O)(=O)c2ccc(-c3cccc(F)c3)cc2O[C@@H]1CN(C)S(=O)(=O)c1ccccc1 returned SIRT5 inh 16.3 and S100A4 inh HTS inactive.
`COC(=O)C(C)Sc1nnc(-c2ccncc2)o1` (stereo not drawn) gave SIRT5 inh inactive, CRFBP-R2 block inactive, PKA-R2B activ inactive, S100A4 inh HTS inactive and PKA-R1A act inactive.
